The results in this text go back to ChEMBL document CHEMBL4814052, “Isatin-derived azoles as new potential antimicrobial agents: Design, synthesis and biological evaluation” (2021).

Test [1] concerns Staphylococcus aureus. Kind of test: Antibacterial activity against methicillin resistant Staphylococcus aureus by broth microdilution method. Format: functional. A general note: Broth dilution looks for growth in wells or tubes with falling amounts of substance.
Test [2] deals with Enterococcus faecalis. Kind of test: Antibacterial activity against Enterococcus faecalis by broth microdilution method. Format: functional.
Test [3] relates to Staphylococcus aureus. Kind of test: Antibacterial activity against Staphylococcus aureus by broth microdilution method. Format: functional.
Test [4] concerns Staphylococcus aureus. Kind of test: Antibacterial activity against Staphylococcus aureus ATCC 25923 by broth microdilution method. Type of test: functional.
Test [5] has as its system Staphylococcus aureus. Kind of test: Antibacterial activity against Staphylococcus aureus ATCC 29213 by broth microdilution method. Type of test: functional.
The test system of test [6] is Klebsiella pneumoniae. Description: Antibacterial activity against Klebsiella pneumonia by broth microdilution method. Format: functional.
In test [7] the test system is Escherichia coli. Description: Antibacterial activity against Escherichia coli by broth microdilution method. Format: functional.
Test [8] relates to Escherichia coli. Kind of test: Antibacterial activity against Escherichia coli ATCC 25922 by broth microdilution method. Type of test: functional.
In test [9] the test system is Pseudomonas aeruginosa. Kind of test: Antibacterial activity against Pseudomonas aeruginosa by broth microdilution method. Type of test: functional.
Test [10] relates to Pseudomonas aeruginosa. Description: Antibacterial activity against Pseudomonas aeruginosa ATCC 27853 by broth microdilution method. Format: functional.
For test [11], the system named is Acinetobacter baumannii. Description: Antibacterial activity against Acinetobacter baumannii by broth microdilution method. Format: functional.
Test [12] has as its system Escherichia coli. Kind of test: Antibacterial activity against Escherichia coli ATCC 25922 measured after 6 passages by broth microdilution method. Type of test: functional, organism-based.
Test [13] has as its system Candida tropicalis. Kind of test: Antifungal activity against Candida tropicalis. Format: functional.
The test system of test [14] is Enterococcus faecalis. Description: Bactericidal activity against Enterococcus faecalis by broth microdilution method. Type of test: functional, organism-based.
The subject of test [15] is Candida tropicalis. Kind of test: Fungicidal activity against Candida tropicalis by broth microdilution method. Type of test: functional, organism-based.
Test [16] concerns Escherichia coli. Description: Antibacterial activity against Escherichia coli ATCC 25922 measured after 10 passages by broth microdilution method. Format: functional, organism-based.
In test [17] the test system is Calf thymus DNA. Kind of test: Binding affinity to calf thymus DNA assessed as hyperchromic effect by UV-Vis spectroscopy. Format: nucleic-acid assay. The conditions noted are these: Bos taurus. An outline of the steps: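 UV-Vis absorbance of the compound–DNA mixture is compared with the summed absorbances of free DNA and free compound. Hyperchromism is read as higher absorbance of the mixture than that sum.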

In test [18] the test system is Calf thymus DNA. Kind of test: Binding affinity to calf thymus DNA assessed as reduction in neutral red-DNA complex formation by competitive binding assay. Format: nucleic-acid assay. The conditions noted are these: Bos taurus.
Test [19] has as its system Escherichia coli. Description: Potency index, ratio of MIC of norfloxacin to MIC of compound for antibacterial activity against Escherichia coli ATCC 25922 by broth microdilution method. Type of test: functional.
Test [20] deals with Candida parapsilosis. Kind of test: Fungicidal activity against Candida parapsilosis ATCC 22019 assessed as […] by broth microdilution method.

One may read the MIC as the smallest concentration in the dilution series that meets the test's criterion for growth inhibition.

In brackets after ≈: the same amount, converted by molar mass. Activity calls are given as the source filed them.

As for `CCn1cc(C(=O)O)c(=O)c2cc(F)c(N3CCNCC3)cc21` [NORFLOXACIN], the MIC was determined as 8 µg/mL (≈ 25.1 µM) in test [1]; 4 µg/mL (≈ 12.5 µM) in test [2]; 1 µg/mL (≈ 3.13 µM) in test [3]; 1 µg/mL (≈ 3.13 µM) in test [4]; 2 µg/mL (≈ 6.26 µM) in test [5]; 4 µg/mL (≈ 12.5 µM) in test [6]. Besides, the MIC amounted to 16 µg/mL (≈ 50.1 µM) in [7]; 8 µg/mL (≈ 25.1 µM) in test [8]; 2 µg/mL (≈ 6.26 µM) in [9]; 2 µg/mL (≈ 6.26 µM) in test [10]; 8 µg/mL (≈ 25.1 µM) in test [11]. The outcome in test [12] was inactive.

Consider `CC(=O)/C=C1\C(=O)N(CCn2cncn2)c2ccccc21`, for which the MIC in [1] turned out to be 128 µg/mL (≈ 453 µM); in test [2], 32 µg/mL (≈ 113 µM); in test [3] it was 64 µg/mL (≈ 227 µM); in test [4] it was 128 µg/mL (≈ 453 µM); in [5], 64 µg/mL (≈ 227 µM); in [6] it was 32 µg/mL (≈ 113 µM). Also, the MIC in test [7] was 64 µg/mL (≈ 227 µM); in test [8] it was 1 µg/mL (≈ 3.54 µM); in [9] it was 32 µg/mL (≈ 113 µM); in test [10], 32 µg/mL (≈ 113 µM); in test [11], 64 µg/mL (≈ 227 µM); in test [13], 8 µg/mL (≈ 28.3 µM). In addition, the result in [14] and in test [15] was inactive. Besides, the outcome in [16], in [17] and in [18] was Active. The Ratio in [19] is reported as 8; in test [20], 4.

On to `O=C(CC1(O)C(=O)N(CCn2cncn2)c2ccccc21)c1ccc(Cl)cc1` (stereo unspecified), for which the MIC in test [1] turned out to be 128 µg/mL (≈ 323 µM); in test [2], 256 µg/mL (≈ 645 µM); in test [3] it was 128 µg/mL (≈ 323 µM); in test [4], 256 µg/mL (≈ 645 µM); in [5], 128 µg/mL (≈ 323 µM); in test [6], 256 µg/mL (≈ 645 µM). Further, the MIC was 128 µg/mL (≈ 323 µM) in test [7]; 512 µg/mL (≈ 1290 µM) in [8]; 512 µg/mL (≈ 1290 µM) in test [9]; 128 µg/mL (≈ 323 µM) in test [10]; 64 µg/mL (≈ 161 µM) in [11].

As to `O=C1C(=O)N(CCn2ccnn2)c2ccccc21`, the MIC stood at 256 µg/mL (≈ 1060 µM) in test [1]; 128 µg/mL (≈ 528 µM) in [2]; 32 µg/mL (≈ 132 µM) in [3]; 256 µg/mL (≈ 1060 µM) in test [4]; 256 µg/mL (≈ 1060 µM) in [5]; 256 µg/mL (≈ 1060 µM) in [6]. Further, the MIC in test [7] came to 256 µg/mL (≈ 1060 µM); in test [8] it was 128 µg/mL (≈ 528 µM); in test [9], 128 µg/mL (≈ 528 µM); in test [10], 128 µg/mL (≈ 528 µM); in test [11], 32 µg/mL (≈ 132 µM).

Consider `O=C(/C=C1\C(=O)N(CCn2cncn2)c2ccccc21)c1ccccc1`, for which the MIC in [1] was 256 µg/mL (≈ 743 µM); in test [2] it was 128 µg/mL (≈ 372 µM); in test [3], 128 µg/mL (≈ 372 µM); in test [4] it was 128 µg/mL (≈ 372 µM); in [5] it was 128 µg/mL (≈ 372 µM); in test [6], 64 µg/mL (≈ 186 µM). Further, the MIC in [7] stood at 64 µg/mL (≈ 186 µM); in [8] it was 8 µg/mL (≈ 23.2 µM); in test [9], 32 µg/mL (≈ 92.9 µM); in test [10], 128 µg/mL (≈ 372 µM); in test [11], 128 µg/mL (≈ 372 µM).

For the molecule `O=C(/C=C1\C(=O)N(CCn2cncn2)c2ccccc21)c1ccc(Cl)cc1`, the MIC was found to be 32 µg/mL (≈ 84.5 µM) in [1]; 32 µg/mL (≈ 84.5 µM) in test [2]; 512 µg/mL (≈ 1350 µM) in test [3]; 128 µg/mL (≈ 338 µM) in test [4]; 64 µg/mL (≈ 169 µM) in test [5]; 128 µg/mL (≈ 338 µM) in test [6]. Moreover, the MIC was 512 µg/mL (≈ 1350 µM) in [7]; 64 µg/mL (≈ 169 µM) in test [8]; 512 µg/mL (≈ 1350 µM) in test [9]; 512 µg/mL (≈ 1350 µM) in test [10]; over 512 µg/mL in test [11].

For the molecule `OC(Cn1cncn1)(Cn1cncn1)c1ccc(F)cc1F`, in test [13], the result was Active.
